Assay outcomes: PubChem, The Scripps Research Institute Molecular Screening Center
Compounds with a hit are over-represented: about 2.5% of the library has one in this group of screens.
PRMT1 inh = PRMT1 methyltransferase inhibitors, primary screen, biochemical, fluorescence polarization. Protein arginine N-methyltransferase 1 (Homo sapiens), Q99873. 370,000 tested, 1.3% active. inhibition, % at 2.79 µM. recombinant PRMT1, activity-based probe fluorescence polarization;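 active = inhibition above about 21% made by adding two undisclosed values, limit read from the data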
Target sequence (Q99873 whole entry, looked up): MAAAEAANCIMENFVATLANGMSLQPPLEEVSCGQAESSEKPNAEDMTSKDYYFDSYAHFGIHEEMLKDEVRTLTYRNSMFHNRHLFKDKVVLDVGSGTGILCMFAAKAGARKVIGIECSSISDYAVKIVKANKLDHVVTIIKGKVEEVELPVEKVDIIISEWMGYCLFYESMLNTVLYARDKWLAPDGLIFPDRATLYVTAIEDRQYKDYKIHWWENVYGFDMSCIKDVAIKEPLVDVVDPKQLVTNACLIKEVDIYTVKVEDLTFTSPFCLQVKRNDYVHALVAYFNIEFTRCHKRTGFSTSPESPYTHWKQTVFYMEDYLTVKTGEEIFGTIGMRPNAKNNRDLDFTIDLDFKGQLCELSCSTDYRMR
Fh CTSL1 inh = Fasciola hepatica cathepsin L1 inhibitors, primary screen, counter-screen for PFM18AAP inhibitor project, biochemical, QFRET, fluorogenic peptide substrate | inhibition, % at 5.96 µM | 300,000 tested, 0.49% active | recombinant F. hepatica cathepsin L1, Z-Leu-Arg-MCA fluorescence;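 active = inhibition above the mean of all tested compounds plus 3 SD, set per screening campaign, cut at about 17% in these data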;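 note: 0% = plate median of test compound wells and 100% = 1 µM Z-Phe-Ala-diazomethylketone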
GSTO1 counter = inhibitors of recombinant GSTO1, primary screen, counter-screen for RBBP9 inhibitor project, biochemical, fluorescence polarization; activity-based probe fluorescence polarization; inhibition, % at 5.96 µM; Glutathione S-transferase omega-1 (Homo sapiens), P78417; AID 1974, 2009; 300,000 tested, 1.1% active;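 active = inhibition above the campaign mean inhibition plus 3 SD, cut at about 35% in these data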;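 note: 0% = GSTO1-1 with DMSO and 100% = wells lacking GSTO1-1 enzyme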
Target sequence (P78417 whole entry, looked up): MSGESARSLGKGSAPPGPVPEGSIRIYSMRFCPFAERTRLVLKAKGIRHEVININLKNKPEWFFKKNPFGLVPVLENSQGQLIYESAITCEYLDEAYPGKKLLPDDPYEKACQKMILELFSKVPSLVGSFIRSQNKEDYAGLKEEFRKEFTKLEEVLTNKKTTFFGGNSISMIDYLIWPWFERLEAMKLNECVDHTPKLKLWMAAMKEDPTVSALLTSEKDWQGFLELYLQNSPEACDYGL
TDP2 absorb = human TDP2 enzyme inhibitors, primary screen, biochemical, epi absorbance, recombinant enzyme. inhibition, % at 12.8 µM. AID 720702, 2013. T5PNP hydrolysis, p-nitrophenol absorbance 415 nm. Tyrosyl-DNA phosphodiesterase 2 (Homo sapiens), O95551. 370,000 tested, 0.34% active;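 active = inhibition above the mean of all tested compounds plus 3 SD, set per campaign, cut at about 25% in these data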;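 note: 0% = DMSO with enzyme and 100% = buffer with substrate but no TDP2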
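Material: recombinant human TDP2; quantity: TDP2 enzyme at 120 nM final; medium: Tris-HCl pH 7.5 with MgCl2; compound: single concentration, 12.8 µM nominal, with 1% DMSO; incubation: 2 h enzyme incubation at 37 °C; signal: epi absorbance; measure: percent inhibition; benchmarks: high control without enzyme, low control DMSO plus TDP2; repeats: singlicate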
PAD4 FP inh = human PAD4 inhibitors, primary screen, biochemical, fluorescence polarization, 1536-well format | Protein-arginine deiminase type-4 (Homo sapiens), Q9UM07 | recombinant PAD4, RCA probe fluorescence polarization | inhibition, % at 6.36 µM | 330,000 tested, 0.41% active;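 active = percent inhibition above a cutoff equal to the mean of all tested compounds plus 3 SD, cut at about 15% in these data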;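 note: 0% = PAD4 with RCA probe and DMSO and 100% = probe without PAD4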
GSTO1 confirm = GSTO1 inhibitor hit confirmation, counter-screen for RBBP9 inhibitor project, biochemical, fluorescence polarization, triplicate. 2,400 tested, 54% active. AID 2176, 2009. shares compounds with GSTO1 counter. inhibition, % at 5.96 µM. recombinant GSTO1, probe fluorescence polarization;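 active = inhibition above the primary screen's cutoff, its mean inhibition plus 3 SD, cut at about 35% in these data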;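 note: loss of polarization as inhibitors block binding of rhodamine sulfonate ester activity probe; 0% = GSTO1 with DMSO and 100% = wells lacking GSTO1 enzyme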
GSTO1 recomb ABPP = inhibitors of purified human GSTO1, late-stage follow-up, biochemical, gel ABPP, SE-Rh probe, percent inhibition; shares compounds with GSTO1 counter; recombinant GSTO1, gel ABPP SE-Rh probe fluorescence; inhibition, % at 1 µM; 130 tested, 30% active; AID 463110, 2010;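 active = inhibition of the enzyme GSTO1 above about 75%, limit read from the data; inactive = inhibition below that limit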
* hit, by the source's call; x = not tested or not shown.

SMILES	PRMT1 inh	Fh CTSL1 inh	GSTO1 counter	TDP2 absorb	PAD4 FP inh	GSTO1 confirm	others
CC(=O)Nc1ccc(S(=O)(=O)NC2=C(N3CCN(C)CC3)C(=O)c3ccccc3C2=O)cc1	3	7	43*	24	-9	38*
Oc1ccc(C=Nc2cccc3ccccc23)c(O)c1	11	0	38*	16	-21	32
Cc1cc2c(NC(=O)CC(C)(C)CC(=O)O)cccc2nn1	-3	1	42*	17	-1	7
COc1ccccc1NC(=O)c1ccccc1Nc1ccccc1	-10	2	11	2	-1	x
O=C(c1ccc(Br)o1)N1CCN(c2ccc3nnc(-c4ccccc4)n3n2)CC1	-2	3	40*	-1	-2	0
CCCCOc1ccc(C(=O)NC2CCCCN(Cc3cccc(C(F)(F)F)c3)C2=O)cc1 (stereo unspecified)	5	x	x	-11	x	x
O=C(O)c1cccc(Cn2c(Cl)c(/C=N/Nc3ccccc3)sc2=O)c1	x	2	50*	x	3	65*
O=C(NCc1ccco1)c1cc(-c2cccnc2)nc2ccccc12	-2	1	38*	12	1	5
Cc1cc(C)c(S(=O)(=O)NCc2ccc3c(c2)OCO3)c(C)c1	-5	x	x	-10	x	x
Cc1ccc(NC(=O)[C@@H]2CC(=O)O[C@@H]2c2ccccc2)c(C)c1	7	x	x	3	x	x
CC(C)(C)c1ccc(O)c(N)c1	x	0	38*	x	-15	1
O=C(O)CN1C(=O)/C(=C\c2cc(Br)ccc2OCc2ccc(F)cc2)SC1=S	2	-4	-9	24	-4	x
Cc1ccc(C(=O)N/N=C\C=C\c2ccc(Br)cc2)cn1	-2	3	-2	-7	-1	x
C[C@H]1[C@@H](OC(=O)Nc2ccc(C(F)(F)F)cc2)CC[C@@]23CCCN2C(=O)CCC[C@@H]13	-2	x	x	-6	x	x
Cc1cc2nc(CCl)cc(=O)n2[nH]1	-2	2	104*	1	3	93*	GSTO1 recomb ABPP=54
CCN(CC)CCCNC1=C(Cl)C(=O)c2ccccc2C1=O	2	17*	66*	6	-10	47*
O=C(OCn1ncc(Cl)c(Cl)c1=O)c1ccc(C(F)(F)F)cc1	5	x	x	-4	x	x
CC(C)(C)NC(=O)CN1CCN(C(=O)CCl)CC1	2	-2	82*	5	-2	96*	GSTO1 recomb ABPP=33
CC(CCN1CCC(C(O)(c2ccccc2)c2ccccc2)CC1)Oc1ccccc1C#N (stereo unspecified)	2	x	x	0	x	x
COc1ccc(C(=O)CSc2nnc(Cc3ccccc3)o2)cc1	-2	-1	38*	4	0	28
Cc1ccc(-c2nnc(SCC(=O)Nc3ccc(OCc4ccccc4)cc3)n2-c2ccc(Cl)cc2)cc1	-4	x	x	0	x	x
CCOC(=O)c1cnc(-n2[nH]c(C)cc2=O)[nH]c1=O	-6	1	42*	14	-2	4
CC(=O)N1CCc2c1cccc2S(=O)(=O)NC(CC(C)C)C(=O)Nc1ccccc1C (stereo unspecified)	0	x	x	-4	x	x
C[C@@H](/C=C/C(=O)OC(C)(C)C)Sc1ccc(C(C)(C)C)cc1	2	x	x	-2	x	x
C#CCNC(=O)C[C@@H]1C[C@]2(C(=O)OCC)CCC3=C2N(CCC3)C1=O	-3	x	x	-1	x	x
SMILES	PRMT1 inh	Fh CTSL1 inh	GSTO1 counter	TDP2 absorb	PAD4 FP inh	GSTO1 confirm	others
O=C(OC12CCCN(C1)/C(=C/c1cccc(Cl)c1)C2)c1ccco1 (stereo unspecified)	1	x	x	-2	x	x
COC(=O)C1CN(C2CCCC2)CCS(=O)(=O)N1Cc1ccc(F)cc1 (stereo unspecified)	-6	x	x	9	x	x
CN1[C@@H](Cc2ccccc2)COc2cc(N3CCCC3)ccc2S1(=O)=O	-2	x	x	1	x	x
Cc1cc(-c2n[nH]c(=S)n2N=Cc2ccc(-c3ccccc3)cc2)n[nH]1	8	x	x	6	x	x
COc1ccc(N=c2ssnc2Cl)cc1	x	2	8	x	3	x
CCN(CC)C(=O)CSc1ncnc2c1nnn2-c1ccc(OC)cc1	x	-1	3	x	1	x
CN1C(=O)c2cc(NC(=O)Cc3ccccc3)ccc2OC[C@H]2O[C@H](CC(=O)O)CC[C@H]21	3	x	x	7	x	x
O=C(NN1C(=O)c2ccccc2NC1c1ccc([N+](=O)[O-])o1)c1ccccc1 (stereo unspecified)	2	7	44*	-9	-5	6
COc1ccc(S(=O)(=O)Nc2ccc(O)c3ccccc23)cc1	23*	-3	70*	42*	7	9
COC(=O)[C@]12C[C@H](CC(=O)NCc3cccc(C(F)(F)F)c3)C(=O)N(CCc3ccc(OC)c(OC)c3)C1=C[C@H](C(C)C)O[C@@H]2C1CC1	-1	x	x	-2	x	x
O=C1/C(=C\c2ccc(O)c(O)c2)SC(=S)N1Cc1ccccc1	2	x	x	-7	x	x
O=C(CCl)c1ccc2c(c1)CCN2C(=O)C1CCCCC1	3	16	42*	13	0	64*
Cn1c2ccccc2c2cc(/C=N/NC(=O)c3cc(O)ccc3O)ccc21	19	1	82*	11	2	40*
CC(=O)c1ccc(S(=O)(=O)NC2CCSc3ccccc32)cc1 (stereo unspecified)	3	0	2	-2	-3	x
CCC(=O)OC1(C)C(=O)C=C2C=C(c3ccsc3)OC=C2C1=O (stereo unspecified)	x	1	40*	x	-14	26
CCc1nc(N2CCN(C(=O)CCl)CC2)c2c3c(sc2n1)CC(C)CC3 (stereo unspecified)	4	13	63*	0	2	79*	GSTO1 recomb ABPP=51
NC1=C(Br)C(=O)c2ccccc2C1=O	3	35*	66*	15	4	28
O=C(NCCN1CCOCC1)NC1(C(F)(F)F)Oc2ccccc2O1	5	4	57*	1	-2	5
C=CCN1C=C2C(=O)C(C)(OC(=O)CCC(=O)OC)C(=O)C(Br)=C2C=C1c1ccc(OC)cc1 (stereo unspecified)	x	-5	61*	x	-6	69*
